UBC13 polyUb: UBC13 polyubiquitin chain formation inhibitors, primary screen, biochemical, TR-FRET, uHTS | inhibition, % at 20 µM | Ubiquitin-conjugating enzyme E2 N (Homo sapiens), P61088 | 330,000 compounds, 0.47% hits; in the data active = inhibition above about 45%, passing the limit was not always enough
Target sequence (P61088 whole entry, looked up): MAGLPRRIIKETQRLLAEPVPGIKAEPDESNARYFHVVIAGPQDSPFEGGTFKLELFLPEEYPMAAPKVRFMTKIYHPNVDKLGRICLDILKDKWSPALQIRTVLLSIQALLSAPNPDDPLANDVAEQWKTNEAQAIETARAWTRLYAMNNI
MEKK2wt PB1 HTS: modulators of MEK5 binding to wildtype MEKK2, primary screen, biochemical, multiplex bead flow cytometry, Alexa488-MEK5 | Mitogen-activated protein kinase kinase kinase 2 (Homo sapiens), Q9Y2U5 | Alexa488-MEK5 binding to MEKK2 WT; actives lie on both sides | binding response (% of control), % at 10 µM | 290,000 compounds, 1.1% hits; in the data active = binding response below about 67% or above about 130%
DSG3 Ab inh: inhibitors of pemphigus antibody binding to DSG3, primary screen, biochemical, bead-based, flow cytometry, scFv-GFP. DSG3-coupled beads, scFv-anti-DSG3-GFP binding; hits give low values. 310,000 compounds, 0.48% hits. Desmoglein-3 (Homo sapiens), P32926. binding (percent of control), % at 10 µM;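 active = binding more than 3 SD below its plate's average and above zero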;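 note: hits lower antibody fragment binding to DSG3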
MEKK3 PB1 HTS: modulators of MEKK3-MEK5 PB1 binding, primary screen, biochemical, wildtype MEKK3, multiplex bead flow cytometry, Alexa488-MEK5; Mitogen-activated protein kinase kinase kinase 3 (Homo sapiens), Q99759; bead-based flow cytometry, Alexa488-MEK5 binding to MEKK3; actives lie on both sides; 0 = blocked by unlabeled MEK5, 100 = vehicle; binding response (% of control), % at 10 µM; 290,000 compounds, 1.4% hits; AID 1529, 2009;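 active = binding response more than 3 SD above or below the average of its plate-row segment, actives on both sides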;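 note: Alexa488 bead fluorescence after subtracting the streptavidin-only scavenger bead signal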
Apaf-1 inh: inhibitors of human Apaf-1 apoptosome, primary screen, biochemical, DEVD-Rh110 fluorescence, uHTS; reconstituted apoptosome caspase-3 activity; inhibition, % at 20 µM; 330,000 compounds, 0.71% hits; AID 489030, 2010; active = inhibition of at least 40% at 20 µM
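Material: cell-free apoptosome with Apaf-1, procaspase-3 and caspase-9; Buffer or medium: Hepes pH 7.5 with detergent and BSA; Reagent: cytochrome c trigger plus (Z-DEVD)2-Rh110 caspase-3 substrate; Times: compound with Apaf-1, dATP, procaspase-3 30 min, then 50 min reaction, room temperature; Technique: Rh110 fluorescence intensity.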
MEKK2mut PB1 HTS: MEK5 binding signal on mutant MEKK2 PB1, primary screen, biochemical, multiplex bead flow cytometry, Alexa488-MEK5; percent response, % at 10 µM; AID 1530, 2009; Alexa488-MEK5 binding to MEKK2 mutant; 290,000 compounds, 0.35% hits; in the data active = percent response above about 24%, passing the limit was not always enough
MEKK2wt confirm: modulators of MEK5 binding to wildtype MEKK2, confirmation, biochemical, single concentration, multiplex bead flow cytometry. shares compounds with MEKK3 PB1 HTS. binding response (% of control), % at 10 µM. AID 1892, 2009. 5,900 compounds, 2.4% hits. Alexa488-MEK5 binding to MEKK2 WT; actives lie on both sides; in the data active = binding response below about 16% or above about 210%; inactive = in between
MEKK2mut confirm: mutant MEKK2 PB1-MEK5 binding signal retest – biochemical, single concentration, multiplex bead flow cytometry, confirmation; shares compounds with MEKK3 PB1 HTS; Alexa488-MEK5 binding to MEKK2 mutant; percent response, % at 10 µM; 5,900 compounds, 2% hits; in the data active = percent response mostly above about 71%, no sharp cut-off; inactive = mostly below about 38%;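 note: higher means compound restores mutant binding toward wildtype level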
MEKK3-MEK5 inh: MEKK3 wild-type PB1 binding to MEK5, inhibitors, confirmation, biochemical, bead multiplex flow cytometry, single concentration, wildtype | shares compounds with MEKK3 PB1 HTS | Alexa488-MEK5 binding to MEKK3; hits give low values | binding response (% of control), % at 10 µM | 5,900 compounds, 1.8% hits;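 active = binding response below 72% of control, or above a set upper limit, though filed actives all read lower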;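 note: lower values mean stronger disruption of MEK5 binding to MEKK3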
Each line names hits and unclear results; the compound was inactive in the other large screens (follow-up assays come after a bar, where shown); [ ] = another dose, or the depositor's remark. Shown are actives, neighbours in structure and some others; about 3.2% of the full set was active somewhere.

COc1cccc(C(=O)NCCCN2CCN(CCCNC(=O)c3cccc(OC)c3)CC2)c1	MEKK3 PB1 HTS 128 | MEKK2wt confirm inactive | MEKK2mut confirm inactive | MEKK3-MEK5 inh inactive
CC(C)CN(C(=O)C1CCCO1)c1c(N)n(CC(C)C)c(=O)[nH]c1=O (stereo not drawn)	none (no result: MEKK2wt PB1 HTS, MEKK3 PB1 HTS, MEKK2mut PB1 HTS)
O=C1CC(c2ccc(Cl)cc2)CC(O)=C1C=NCCO (stereo not drawn)	none
CC1=CCC2C(=O)N(c3ccc(C)cc3)C(=O)C2C1 (stereo not drawn)	none
CC1(OC(=O)C2CCCC2)C(=O)C=C2C=C(c3ccsc3)N(C3CCCCC3)C=C2C1=O (stereo not drawn)	MEKK3 PB1 HTS 80.0[inhibitor] | MEKK2wt confirm inactive | MEKK2mut confirm inactive | MEKK3-MEK5 inh inactive
Cc1cc(C)n(-c2nc(SCCN(C)C)c3c4c(sc3n2)CCCC4)n1	MEKK2wt PB1 HTS 211, MEKK3 PB1 HTS 124, MEKK2mut PB1 HTS 49 | MEKK2wt confirm inactive | MEKK2mut confirm inactive | MEKK3-MEK5 inh inactive
CCCN(CCC)CC(O)Cn1cc(/C=C/C(=O)c2cccs2)c2ccccc21 (stereo not drawn)	none (no result: UBC13 polyUb, Apaf-1 inh)
O=C(Nc1ccccc1C(=O)N1CCOCC1)C1CCCO1 (stereo not drawn)	MEKK2wt PB1 HTS -1.0[inhibitor], MEKK3 PB1 HTS 1.0[inhibitor] | MEKK2wt confirm inactive | MEKK2mut confirm inactive | MEKK3-MEK5 inh inactive
COc1ccc(N2CCN(CCCNC(=O)CN3CCN(Cc4ccccc4C)C3=O)CC2)cc1	MEKK2wt PB1 HTS 143 | MEKK2wt confirm inactive | MEKK2mut confirm inactive | MEKK3-MEK5 inh inactive
CC(=O)Nc1ccc(S(=O)(=O)NC2CC(=O)N(c3ccc(C)cc3)C2)cc1 (stereo not drawn)	none (no result: MEKK2wt PB1 HTS, MEKK3 PB1 HTS, MEKK2mut PB1 HTS)
CC(C)OC(=O)c1cc(NC(=S)Nc2ccc([N+](=O)[O-])cc2)cc(C(=O)OC(C)C)c1	MEKK2wt PB1 HTS 169, MEKK2mut PB1 HTS 40 | MEKK2wt confirm inactive | MEKK2mut confirm inactive | MEKK3-MEK5 inh inactive
O=C(CC1C(=O)NCCN1Cc1cccc(C(F)(F)F)c1)NC1CCCCCC1 (stereo not drawn)	none
O=c1c2ccccc2sn1-c1cc(S(=O)(=O)N2CCOCC2)ccc1N1CCCC1	none
CN1CC=C2C(C#N)=C(N)C(C#N)(C#N)[C@H](c3cccc(Cl)c3)C2C1 (stereo partly drawn)	none
CN1/C(=C\C(=O)c2cccnc2)C(C)(C)c2ccccc21	MEKK3 PB1 HTS 147.0 | MEKK2wt confirm inactive | MEKK2mut confirm inactive | MEKK3-MEK5 inh inactive
CN(C)CC#CCC(O)(c1ccccc1)C1CCCCC1 (stereo not drawn)	none
CC12CCC(C(=O)N(CC(O)CN3CCCCCC3)C1=O)C2(C)C (stereo not drawn)	MEKK3 PB1 HTS 145 | MEKK2wt confirm inactive | MEKK2mut confirm inactive | MEKK3-MEK5 inh inactive
Cn1nc(C(F)(F)F)cc1C(=O)Nc1ccc(Cl)cc1	none
COc1ccc(NS(=O)(=O)c2cc3c(cc2C)N(C(C)=O)CCO3)cc1OC	none
CC(C)(C)c1ccc(C(=O)Nc2cccc([N+](=O)[O-])c2)cc1	none (no result: UBC13 polyUb, Apaf-1 inh)
CCCCC1=CC2=C(c3ccco3)C(=O)C(C)(OC(=O)c3ccc(OC)cc3)C(=O)C2=CN1CCN1CCOCC1 (stereo not drawn)	MEKK2wt PB1 HTS 142.0 | MEKK2wt confirm inactive | MEKK2mut confirm inactive | MEKK3-MEK5 inh inactive
O=C(NCc1ccccc1Cl)c1nnc(CS(=O)(=O)c2ccccc2)o1	none
CN1CCN(Cn2cc(/C=C/C(=O)c3ccccc3)c3ccccc32)CC1	MEKK2wt PB1 HTS 142 | MEKK2wt confirm inactive | MEKK2mut confirm inactive | MEKK3-MEK5 inh inactive
COc1ccc(-n2c(N)c(-c3nc4ccccc4n3C)sc2=S)cc1	MEKK3 PB1 HTS 69[inhibitor] | MEKK2wt confirm inactive | MEKK2mut confirm inactive | MEKK3-MEK5 inh inactive
CC(C)[C@H](NC(N)=O)C(=O)Nc1cccc([N+](=O)[O-])c1	MEKK3 PB1 HTS 143 | MEKK2wt confirm inactive | MEKK2mut confirm inactive | MEKK3-MEK5 inh inactive
CN(Cc1ccccc1)S(=O)(=O)c1ccc2c(c1)n(C)c(=O)n2C	MEKK2wt PB1 HTS 1.0[inhibitor], MEKK3 PB1 HTS 2.0[inhibitor] | MEKK2wt confirm inactive | MEKK2mut confirm inactive | MEKK3-MEK5 inh inactive
Cc1cccc(-c2nc(NCCCN(C)C)c3ccccc3n2)c1	MEKK2wt PB1 HTS 135 | MEKK2wt confirm inactive | MEKK2mut confirm inactive | MEKK3-MEK5 inh inactive
Cc1ccc(NC(=O)/C(C#N)=C/c2ccc(C)s2)c(C)c1	MEKK2wt PB1 HTS 39[inhibitor] | MEKK2wt confirm inactive | MEKK2mut confirm inactive | MEKK3-MEK5 inh inactive
